{
  "source": "ChEMBL document CHEMBL1121713",
  "about": "“Synthesis and antiinflammatory activity of metabolites of piroxicam” (1981)",
  "key": {"Rattus norvegicus [1]": {"test_system": "Rattus norvegicus", "experiment": "Antiinflammatory activity of compound expressed as percentage inhibition of carrageenan edema 4 hr after an oral dose of 33 mg/kg.", "type": "functional", "method_in_brief": "(§1)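 Rat carrageenan paw edema, subplantar carrageenan injection, per Winter et al. Oral dosing in water with 4% polyethylene glycol and 0.2% Tween 80, dilute NaOH added as needed to dissolve. Six rats per treated group, eight per vehicle-only or phenylbutazone group, run concurrently. Read-out is mean % inhibition of edema 4 h after the dose versus vehicle controls.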"}, "Rattus norvegicus [2]": {"test_system": "Rattus norvegicus", "experiment": "Antiinflammatory activity of compound expressed as percentage inhibition of carrageenan edema 4 hr after an oral dose of 10 mg/kg.", "type": "functional", "method_in_brief": "as §1"}, "Rattus norvegicus [3]": {"test_system": "Rattus norvegicus", "experiment": "Antiinflammatory activity of compound expressed as percentage inhibition of carrageenan edema 4 hr after an oral dose of 10 mg/kg; Not available", "type": "functional, organism-based", "parameters": "dose 10 mg/kg", "method_in_brief": "as §1"}},
  "note": "Calls of active or inactive are those of the source. The calls are words filed in the database; no cut-off is given here.",
  "data": [
    {"smiles": "CN1C(C(=O)Nc2ccc(O)cn2)=C(O)c2ccccc2S1(=O)=O", "note": "[HYDROXY PIROXICAM METABOLITE]", "values": [
      {"measurement": "inhibition in vivo at 33 mg/kg", "setting": "Rattus norvegicus [1]", "result": 17, "unit": "%"},
      {"measurement": "inhibition in vivo at 10 mg/kg", "setting": "Rattus norvegicus [2]", "result": 15, "unit": "%"}
    ]},
    {"smiles": "CN1c2c(n3ccccc3nc2=O)-c2ccccc2S1(=O)=O", "values": [
      {"measurement": "inhibition in vivo at 33 mg/kg", "setting": "Rattus norvegicus [1]", "result": 46, "unit": "%"},
      {"measurement": "inhibition in vivo at 10 mg/kg", "setting": "Rattus norvegicus [2]", "result": 38, "unit": "%"}
    ]},
    {"smiles": "CN1CC(=O)c2ccccc2S1(=O)=O", "values": [
      {"measurement": "inhibition", "setting": "Rattus norvegicus [3]", "result": "inactive"},
      {"measurement": "inhibition in vivo at 33 mg/kg", "setting": "Rattus norvegicus [1]", "result": 8, "unit": "%"}
    ]},
    {"smiles": "O=C1NS(=O)(=O)c2ccccc21", "note": "[SACCHARIN]", "values": [
      {"measurement": "inhibition in vivo at 33 mg/kg", "setting": "Rattus norvegicus [1]", "result": 0, "unit": "%"}
    ]},
    {"smiles": "CN1C(C(=O)O)=C(O)c2ccccc2S1(=O)=O", "values": [
      {"measurement": "inhibition in vivo at 33 mg/kg", "setting": "Rattus norvegicus [1]", "result": 0, "unit": "%"}
    ]},
    {"smiles": "CN1C(C(=O)Nc2cccc(O)n2)=C(O)c2ccccc2S1(=O)=O", "values": [
      {"measurement": "inhibition in vivo at 33 mg/kg", "setting": "Rattus norvegicus [1]", "result": 40, "unit": "%"},
      {"measurement": "inhibition in vivo at 10 mg/kg", "setting": "Rattus norvegicus [2]", "result": 31, "unit": "%"}
    ]},
    {"smiles": "CN1C(=O)c2ccccc2S1(=O)=O", "values": [
      {"measurement": "inhibition in vivo at 33 mg/kg", "setting": "Rattus norvegicus [1]", "result": 12, "unit": "%"}
    ]},
    {"smiles": "CCCCC1C(=O)N(c2ccccc2)N(c2ccccc2)C1=O", "note": "[PHENYLBUTAZONE]", "values": [
      {"measurement": "inhibition in vivo at 33 mg/kg", "setting": "Rattus norvegicus [1]", "result": 50, "unit": "%"},
      {"measurement": "inhibition in vivo at 10 mg/kg", "setting": "Rattus norvegicus [2]", "result": 35, "unit": "%"}
    ]},
    {"smiles": "CN1C(C(=O)Nc2ncccc2O)=C(O)c2ccccc2S1(=O)=O", "values": [
      {"measurement": "inhibition in vivo at 33 mg/kg", "setting": "Rattus norvegicus [1]", "result": 41, "unit": "%"},
      {"measurement": "inhibition in vivo at 10 mg/kg", "setting": "Rattus norvegicus [2]", "result": 13, "unit": "%"}
    ]},
    {"smiles": "CN1C(C(=O)Nc2ccccn2)=C(O)c2ccccc2S1(=O)=O", "note": "[PIROXICAM]", "values": [
      {"measurement": "inhibition in vivo at 33 mg/kg", "setting": "Rattus norvegicus [1]", "result": 75, "unit": "%"},
      {"measurement": "inhibition in vivo at 10 mg/kg", "setting": "Rattus norvegicus [2]", "result": 67, "unit": "%"}
    ]},
    {"smiles": "CN1C(C(=O)Nc2cc(O)ccn2)=C(O)c2ccccc2S1(=O)=O", "values": [
      {"measurement": "inhibition in vivo at 33 mg/kg", "setting": "Rattus norvegicus [1]", "result": 24, "unit": "%"},
      {"measurement": "inhibition in vivo at 10 mg/kg", "setting": "Rattus norvegicus [2]", "result": 10, "unit": "%"}
    ]}
  ]
}
